Source: ChEMBL document CHEMBL1250434, “A novel achiral seco-cyclopropylpyrido[e]indolone (CPyI) analog of CC-1065 and the duocarmycins: synthesis, DNA interactions, in vivo anticancer and anti-parasitic evaluation” (Bioorg Med Chem, 2010)
pIC50: −log10 of the molar value.

Tests used:
L1210 = test: Cytotoxicity against mouse L1210 cells after 3 days by MTT assay; format: functional, cell-based; conditions: L1210, 72 h
In short: (§1)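 Murine tumour cells under continuous drug exposure for 3 days. Growth inhibition measured by MTT assay. IC50 is the concentration inhibiting growth by 50%.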

[1] = Cytotoxicity against mouse B16F0 cells after 3 days by MTT assay; format: functional, cell-based; conditions: B16F0, 72 h; in short: as §1

SMILES: COc1cc2cc(C(=O)Nc3cc(O)c4ccccc4c3CCCl)[nH]c2c(OC)c1OC
- pIC50 (L1210): 6.74
- pIC50 [1]: 6.82
